# Calls of active or inactive are those of the source. The rule behind the calls is not given here.
# Legend:
# Mus musculus [1] = experiment: Increase in duration of immobility in CD1 mouse at 1 mg/kg, ip by forced swimming test relative to control; type: functional, organism-based; parameters: dose 1 mg/kg
# Outline: (§1)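 Male CD1 mice, 25-28 g, n = 10 per group. Two-day protocol: 15-min pretest swim in a cylinder of 25 °C water. After 24 h, a 10-min videotaped test session 60 min after ip injection of drug suspended in 0.5% CMC, given at 0.01 mL/g. Immobility time is compared with naïve and CMC groups by two-way ANOVA and Duncan test, p < 0.05.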
# [2] = target: T1, Amine oxidase [flavin-containing] A (Bos taurus, UniProt P21398); experiment: Inhibition of bovine MAO-A by fluorimetric method
# T1 sequence (P21398 whole entry): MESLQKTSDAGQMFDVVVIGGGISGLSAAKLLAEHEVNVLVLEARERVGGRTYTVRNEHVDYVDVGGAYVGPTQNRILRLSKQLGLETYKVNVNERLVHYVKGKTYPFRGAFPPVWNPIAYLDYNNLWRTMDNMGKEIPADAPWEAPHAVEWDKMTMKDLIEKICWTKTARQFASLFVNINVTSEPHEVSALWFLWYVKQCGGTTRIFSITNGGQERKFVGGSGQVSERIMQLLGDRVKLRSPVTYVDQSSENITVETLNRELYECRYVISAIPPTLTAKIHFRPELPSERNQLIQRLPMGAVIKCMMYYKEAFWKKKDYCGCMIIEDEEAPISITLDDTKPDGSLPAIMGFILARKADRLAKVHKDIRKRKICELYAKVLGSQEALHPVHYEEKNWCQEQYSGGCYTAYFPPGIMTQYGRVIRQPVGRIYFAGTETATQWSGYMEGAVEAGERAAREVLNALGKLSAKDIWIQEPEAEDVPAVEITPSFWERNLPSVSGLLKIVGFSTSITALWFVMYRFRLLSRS
# Outline: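 Beef brain mitochondria (6 mg/mL) in K3PO4 buffer pH 7.4 with kynuramine substrate (four concentrations, 5 μM to 0.1 mM). Preincubated 30 min at 38 °C with 0.5 μM L-deprenyl to isolate MAO-A. Drug in DMSO; incubated 30 min at 38 °C, stopped with HClO4, supernatant into NaOH, read fluorimetrically. Means of three or more experiments run in duplicate.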
# Mus musculus [3] = experiment: Effect on duration of immobility in CD1 mouse at 1 mg/kg, ip by forced swimming test relative to control; type: functional, organism-based; parameters: dose 1 mg/kg; outline: as §1
# Mus musculus [4] = experiment: Induction of behavioral effects in CD1 mouse at 1 mg/kg, ip by forced swimming test relative to carboxy methyl cellulose; type: functional, organism-based; parameters: dose 1 mg/kg; outline: as §1
# Mus musculus [5] = experiment: Effect on duration of immobility in CD1 mouse at 1 mg/kg, ip by forced swimming test relative to carboxy methyl cellulose; type: functional, organism-based; parameters: dose 1 mg/kg; outline: as §1
# Mus musculus [6] = experiment: Induction of behavioral effects in CD1 mouse at 10 mg/kg, ip by forced swimming test relative to control; type: functional, organism-based; parameters: dose 10 mg/kg; outline: as §1
# Mus musculus [7] = experiment: Effect on duration of immobility in CD1 mouse at 10 mg/kg, ip by forced swimming test relative to carboxy methyl cellulose; type: functional, organism-based; parameters: dose 10 mg/kg; outline: as §1
# Mus musculus [8] = experiment: Effect on duration of immobility in CD1 mouse at 10 mg/kg, ip by forced swimming test relative to control; type: functional, organism-based; parameters: dose 10 mg/kg; outline: as §1
# Mus musculus [9] = experiment: Increase in duration of immobility in CD1 mouse at 10 mg/kg, ip by forced swimming test relative to control; type: functional, organism-based; parameters: dose 10 mg/kg; outline: as §1
# Mus musculus [10] = experiment: Induction of behavioral effects in CD1 mouse at 1 mg/kg, ip by forced swimming test relative to control; type: functional, organism-based; parameters: dose 1 mg/kg; outline: as §1
# Mus musculus [11] = experiment: Induction of behavioral effects in CD1 mouse at 10 mg/kg, ip by forced swimming test relative to carboxy methyl cellulose; type: functional, organism-based; parameters: dose 10 mg/kg; outline: as §1
# Mus musculus [12] = experiment: Increase in duration of immobility in CD1 mouse at 1 mg/kg, ip by forced swimming test relative to carboxy methyl cellulose; type: functional, organism-based; parameters: dose 1 mg/kg; outline: as §1
# Mus musculus [13] = experiment: Increase in duration of immobility in CD1 mouse at 10 mg/kg, ip by forced swimming test relative to carboxy methyl cellulose; type: functional, organism-based; parameters: dose 10 mg/kg; outline: as §1
# [14] = target: T2, Amine oxidase [flavin-containing] B (Bos taurus, UniProt P56560); experiment: Inhibition of bovine MAO-B by fluorimetric method
# T2 sequence (P56560 whole entry): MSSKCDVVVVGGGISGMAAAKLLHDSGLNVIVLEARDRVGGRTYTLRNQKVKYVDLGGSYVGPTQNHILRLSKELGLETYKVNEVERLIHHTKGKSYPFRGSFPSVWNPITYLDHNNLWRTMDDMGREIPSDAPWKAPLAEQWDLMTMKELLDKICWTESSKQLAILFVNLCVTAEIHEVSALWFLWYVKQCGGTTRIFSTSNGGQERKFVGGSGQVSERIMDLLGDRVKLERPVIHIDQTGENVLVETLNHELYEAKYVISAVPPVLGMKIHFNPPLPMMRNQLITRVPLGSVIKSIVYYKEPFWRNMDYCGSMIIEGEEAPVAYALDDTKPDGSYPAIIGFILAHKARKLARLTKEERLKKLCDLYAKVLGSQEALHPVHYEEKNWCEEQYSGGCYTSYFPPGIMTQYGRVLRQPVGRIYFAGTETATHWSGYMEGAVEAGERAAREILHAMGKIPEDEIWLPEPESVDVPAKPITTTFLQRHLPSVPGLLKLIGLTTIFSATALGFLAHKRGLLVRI
# Outline: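 Bovine brain mitochondria (6 mg/mL) in 0.25 M potassium phosphate buffer pH 7.4; preincubated 30 min at 38 °C with 0.05 μM clorgyline to isolate MAO-B. Kynuramine substrate at four levels, 5 μM to 0.1 mM; inhibitor added from DMSO; 30 min at 38 °C, stopped with HClO4, centrifuged, supernatant into 0.1 N NaOH, fluorimetric read-out. Means of ≥3 experiments in duplicate.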
structure (smiles),measurement,setting,value
O=c1c(O)c(-c2ccc(O)c(O)c2)oc2cc(O)cc(O)c12 [QUERCETIN],Activity,Mus musculus [1],Active
same,IC50,[2],0.01 µM
same,Activity,Mus musculus [3],inactive
same,Activity,Mus musculus [4],inactive
same,Activity,Mus musculus [5],inactive
same,Activity,Mus musculus [6],inactive
same,Activity,Mus musculus [7],inactive
same,Activity,Mus musculus [8],inactive
same,Activity,Mus musculus [9],Active
same,Activity,Mus musculus [10],inactive
same,Activity,Mus musculus [11],inactive
same,Activity,Mus musculus [12],Active
same,Activity,Mus musculus [13],Active
same,IC50,[14],20 µM

# Source: ChEMBL document CHEMBL1157970, “Quercetin as the active principle of Hypericum hircinum exerts a selective inhibitory activity against MAO-A: extraction, biological analysis, and computational study” (J Nat Prod, 2006)
